Results reported in ChEMBL document CHEMBL1155708, “Isoaurostatin, a novel topoisomerase inhibitor produced by Thermomonospora alba” (J Nat Prod, 2001).

Legend:
DNA topoisomerase = molecular target: T1, DNA topoisomerase (Bos taurus, UniProt A0JN73); assay: Inhibition calf thymus gland topoisomerase 1 assessed as conversion of supercoiled pBR322 DNA to relaxed form
T1 sequence (A0JN73 whole entry): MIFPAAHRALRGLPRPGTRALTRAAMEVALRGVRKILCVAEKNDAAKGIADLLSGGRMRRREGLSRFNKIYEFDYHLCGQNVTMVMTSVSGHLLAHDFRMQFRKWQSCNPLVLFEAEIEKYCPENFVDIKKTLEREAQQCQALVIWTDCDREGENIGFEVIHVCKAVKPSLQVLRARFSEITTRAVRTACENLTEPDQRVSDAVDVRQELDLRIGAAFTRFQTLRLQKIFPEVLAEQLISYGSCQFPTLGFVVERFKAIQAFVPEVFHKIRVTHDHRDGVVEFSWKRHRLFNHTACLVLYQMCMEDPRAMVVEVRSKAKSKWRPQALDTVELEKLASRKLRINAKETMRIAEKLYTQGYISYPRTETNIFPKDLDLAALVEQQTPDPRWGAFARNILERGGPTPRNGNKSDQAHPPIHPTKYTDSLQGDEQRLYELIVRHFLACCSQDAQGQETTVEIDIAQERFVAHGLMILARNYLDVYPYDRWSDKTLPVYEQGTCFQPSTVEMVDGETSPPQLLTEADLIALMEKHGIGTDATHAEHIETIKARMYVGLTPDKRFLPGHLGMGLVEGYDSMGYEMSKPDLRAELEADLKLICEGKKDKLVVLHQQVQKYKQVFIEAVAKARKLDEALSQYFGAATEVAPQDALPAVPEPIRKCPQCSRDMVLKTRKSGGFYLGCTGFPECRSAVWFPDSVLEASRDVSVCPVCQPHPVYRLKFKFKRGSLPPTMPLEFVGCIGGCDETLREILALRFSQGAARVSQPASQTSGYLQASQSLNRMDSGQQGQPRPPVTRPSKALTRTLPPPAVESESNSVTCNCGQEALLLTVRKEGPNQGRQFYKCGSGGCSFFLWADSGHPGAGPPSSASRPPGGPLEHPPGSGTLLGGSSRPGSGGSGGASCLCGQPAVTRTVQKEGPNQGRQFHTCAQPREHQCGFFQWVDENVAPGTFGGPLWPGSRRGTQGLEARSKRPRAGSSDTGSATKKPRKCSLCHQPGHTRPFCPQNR

DNA ligase = molecular target: T2, DNA ligase (Enterobacteria phage T4, UniProt P00970); assay: Inhibition of T4 ligase from bacteriophage infected Escherichia coli assessed as ligation of supercoiled pBR322 DNA; parameters: species or system Tequatrovirus T4
T2 sequence (P00970 whole entry): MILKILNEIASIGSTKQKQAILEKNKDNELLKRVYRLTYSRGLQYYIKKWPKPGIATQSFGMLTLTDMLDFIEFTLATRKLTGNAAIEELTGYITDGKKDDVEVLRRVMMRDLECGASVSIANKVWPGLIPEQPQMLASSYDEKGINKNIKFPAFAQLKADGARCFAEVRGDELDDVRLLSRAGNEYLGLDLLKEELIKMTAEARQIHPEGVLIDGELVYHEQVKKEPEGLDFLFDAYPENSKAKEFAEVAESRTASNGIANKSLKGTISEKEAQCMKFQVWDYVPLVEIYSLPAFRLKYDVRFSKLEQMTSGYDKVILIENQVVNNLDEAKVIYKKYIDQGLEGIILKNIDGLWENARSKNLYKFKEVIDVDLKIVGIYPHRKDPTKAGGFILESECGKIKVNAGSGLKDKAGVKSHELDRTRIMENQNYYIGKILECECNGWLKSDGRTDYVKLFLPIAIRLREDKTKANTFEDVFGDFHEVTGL

[1] = Inhibition of Arthrobacter luteus AluI assessed as undigested supercoiled pBR322 DNA concentration; parameters: species or system Cellulosimicrobium cellulans
In short: (§1)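 Restriction enzyme or nuclease activity followed as the remaining undigested supercoiled pBR322 DNA (or RNA) after reaction.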

DNA topoisomerase 1 = molecular target: T3, DNA topoisomerase 1 (Mus musculus, UniProt Q04750); assay: Inhibition topoisomerase 1 in mouse NIH/3T3 cells assessed as conversion of supercoiled pBR322 DNA to relaxed form; type: cell-based, NIH3T3
T3 sequence (Q04750 whole entry): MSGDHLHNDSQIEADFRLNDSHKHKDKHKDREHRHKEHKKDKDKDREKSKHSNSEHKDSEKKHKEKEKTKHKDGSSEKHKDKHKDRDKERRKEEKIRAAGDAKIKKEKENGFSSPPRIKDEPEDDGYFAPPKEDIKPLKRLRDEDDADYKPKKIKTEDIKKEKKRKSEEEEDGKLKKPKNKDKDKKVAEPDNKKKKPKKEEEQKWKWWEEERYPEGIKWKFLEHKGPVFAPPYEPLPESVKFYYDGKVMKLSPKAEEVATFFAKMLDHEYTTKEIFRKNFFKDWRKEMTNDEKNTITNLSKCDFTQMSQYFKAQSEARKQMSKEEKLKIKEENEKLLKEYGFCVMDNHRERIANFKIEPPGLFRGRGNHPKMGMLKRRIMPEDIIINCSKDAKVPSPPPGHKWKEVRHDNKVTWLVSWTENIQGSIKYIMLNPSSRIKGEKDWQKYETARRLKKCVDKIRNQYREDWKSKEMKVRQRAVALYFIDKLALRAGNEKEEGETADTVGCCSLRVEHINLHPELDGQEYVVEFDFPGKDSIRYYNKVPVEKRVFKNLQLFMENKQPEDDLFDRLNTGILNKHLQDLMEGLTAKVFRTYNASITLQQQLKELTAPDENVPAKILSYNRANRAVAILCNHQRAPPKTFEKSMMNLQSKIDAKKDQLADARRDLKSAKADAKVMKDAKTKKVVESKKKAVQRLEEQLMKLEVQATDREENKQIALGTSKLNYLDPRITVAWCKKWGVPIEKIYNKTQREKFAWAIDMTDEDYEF
In short: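 Enzyme source: Vero or NIH3T3 cells cultured 5 days, washed in PBS and pelleted (1 × 10^6 cells). Lysed 30 min on ice in 200 µL buffer (10 mM Tris-HCl pH 7.5, MgCl2, EGTA, AEBSF, β-mercaptoethanol, 0.5% CHAPS, 10% glycerin); the cleared supernatant relaxed supercoiled pBR322. Gel densitometry; IC50 is the amount halving activity.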

[2] = molecular target: T4, Type II restriction enzyme PstI (Providencia stuartii, UniProt P00640); assay: Inhibition of Providencia stuartii Pst 1 assessed as undigested supercoiled pBR322 DNA concentration; in short: as §1
T4 sequence (P00640 whole entry): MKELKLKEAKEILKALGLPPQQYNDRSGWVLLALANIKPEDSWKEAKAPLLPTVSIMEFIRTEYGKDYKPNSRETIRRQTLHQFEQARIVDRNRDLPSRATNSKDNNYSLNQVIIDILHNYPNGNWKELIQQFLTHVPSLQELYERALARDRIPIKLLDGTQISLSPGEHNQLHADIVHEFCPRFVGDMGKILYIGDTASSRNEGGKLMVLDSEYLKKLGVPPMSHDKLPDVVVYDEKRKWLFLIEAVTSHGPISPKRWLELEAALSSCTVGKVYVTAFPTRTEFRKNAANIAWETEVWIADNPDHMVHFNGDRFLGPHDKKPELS

[3] = molecular target: DNA topoisomerase 2-alpha (Homo sapiens, UniProt P11388); assay: Inhibition human placenta topoisomerase 2 assessed as conversion of catenated kinetoplast DNA to minicircle monomer
DNA topoisomerase 2-alpha, sequence (P11388 whole entry): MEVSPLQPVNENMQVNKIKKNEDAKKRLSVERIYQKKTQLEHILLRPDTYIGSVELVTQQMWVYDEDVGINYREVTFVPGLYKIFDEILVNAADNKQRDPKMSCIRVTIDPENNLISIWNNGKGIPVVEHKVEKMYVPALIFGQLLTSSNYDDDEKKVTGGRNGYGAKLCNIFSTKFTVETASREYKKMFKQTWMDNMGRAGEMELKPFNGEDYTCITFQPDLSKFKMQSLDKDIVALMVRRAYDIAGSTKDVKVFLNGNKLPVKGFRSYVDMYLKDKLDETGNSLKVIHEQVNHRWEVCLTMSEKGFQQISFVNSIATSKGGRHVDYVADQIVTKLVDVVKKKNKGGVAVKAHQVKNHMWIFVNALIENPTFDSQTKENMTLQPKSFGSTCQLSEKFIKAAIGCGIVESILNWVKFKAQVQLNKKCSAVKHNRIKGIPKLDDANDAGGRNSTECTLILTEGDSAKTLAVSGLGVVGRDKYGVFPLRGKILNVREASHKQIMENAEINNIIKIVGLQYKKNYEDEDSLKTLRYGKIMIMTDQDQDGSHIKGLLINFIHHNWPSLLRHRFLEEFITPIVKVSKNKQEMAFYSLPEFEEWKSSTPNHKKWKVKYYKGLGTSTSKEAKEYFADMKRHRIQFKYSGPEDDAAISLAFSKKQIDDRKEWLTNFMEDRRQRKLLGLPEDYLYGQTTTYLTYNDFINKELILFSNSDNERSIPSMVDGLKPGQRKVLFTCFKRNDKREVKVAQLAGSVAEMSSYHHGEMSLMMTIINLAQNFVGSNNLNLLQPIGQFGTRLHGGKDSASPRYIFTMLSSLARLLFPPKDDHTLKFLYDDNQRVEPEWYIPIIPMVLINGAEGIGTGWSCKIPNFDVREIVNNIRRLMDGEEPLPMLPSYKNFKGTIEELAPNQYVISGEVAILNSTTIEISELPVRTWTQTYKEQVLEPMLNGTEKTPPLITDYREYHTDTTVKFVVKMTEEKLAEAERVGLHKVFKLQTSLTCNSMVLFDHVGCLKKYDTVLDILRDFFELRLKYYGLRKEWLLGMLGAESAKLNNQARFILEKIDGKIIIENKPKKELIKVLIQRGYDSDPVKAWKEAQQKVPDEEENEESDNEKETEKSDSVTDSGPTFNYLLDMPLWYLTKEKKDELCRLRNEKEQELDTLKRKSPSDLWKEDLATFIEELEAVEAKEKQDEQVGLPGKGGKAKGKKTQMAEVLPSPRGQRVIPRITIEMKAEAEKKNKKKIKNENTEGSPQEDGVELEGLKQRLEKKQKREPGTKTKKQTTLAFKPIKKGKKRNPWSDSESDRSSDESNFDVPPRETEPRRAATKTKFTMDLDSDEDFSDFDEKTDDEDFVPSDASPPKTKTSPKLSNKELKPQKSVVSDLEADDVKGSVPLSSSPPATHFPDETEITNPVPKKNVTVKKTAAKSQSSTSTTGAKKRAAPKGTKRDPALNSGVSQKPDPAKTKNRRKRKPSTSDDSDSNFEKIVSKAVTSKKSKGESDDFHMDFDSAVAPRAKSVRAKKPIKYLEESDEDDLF
In short: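 Human placenta topoisomerase II decatenation followed as conversion of catenated kinetoplast DNA to minicircle monomers.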

IC50 [3] [µM] | SMILES | IC50 (DNA topoisomerase) [µM] | IC50 (DNA ligase) [µM] | IC50 [1] [µM] | IC50 (DNA topoisomerase 1) [µM] | IC50 [2] [µM]
– | CC[C@@]1(O)C(=O)OCc2c1cc1n(c2=O)Cc2cc3ccccc3nc2-1 [CAMPTOTHECIN] | 17 | > 300 | > 300 | 12 | > 300
1 | COc1cccc2c1C(=O)c1c(O)c3c(c(O)c1C2=O)C[C@@](O)(C(=O)CO)C[C@@H]3O[C@H]1C[C@H](N)[C@H](O)[C@H](C)O1 [DOXORUBICIN] | > 200 | > 200 | 24 | > 200 | > 200
4 | C=C1NC(=O)C(C)C(CCC(C)C(=O)/C=C/C(C)=C/CC(C)CCCCCCC)OC(=O)[C@H](CC(OS(=O)(=O)O)C(N)=O)NC(=O)[C@@H](C)CNC1=O (stereo partly drawn) [TOPOSTATIN] | 17 | > 250 | > 250 | 47 | 19

SMILES | IC50 [3] [µM] | IC50 (DNA topoisomerase) [µM] | IC50 (DNA ligase) [µM] | IC50 [1] [µM] | IC50 (DNA topoisomerase 1) [µM] | IC50 [2] [µM]
O=C1Oc2cc(O)ccc2/C1=C\c1ccc(O)cc1 [ISOAUROSTATIN] | > 400 | 307 | > 400 | > 400 | > 400 | > 400
